From ChEMBL document CHEMBL4732173, “Easily accessed nitroquinolones exhibiting potent and selective anti-tubercular activity” (Eur J Med Chem, 2021)
In brackets after ≈: the same amount, converted by molar mass.

The molecules below were run on Mycobacterium tuberculosis (assay: Antitubercular activity against Mycobacterium tuberculosis harboring gfp reporter gene and wild type DrpE1 assessed as inhibition of bacterial growth incubated for 14 days by fluorescence based analysis). Conditions: 336 h, time 14 day.
Assay type: functional
How it was run: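 Controls were rifampicin at 2× MIC and 5% DMSO. Plates ran 14 days at 37 °C, 5% CO2, with GFP read at ex 485/em 520. Data were normalised and curve-fitted (Levenberg-Marquardt). MIC90 is the lowest concentration inhibiting >90% of growth.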

First: CCOC(=O)c1c[nH]c2c(C(F)(F)F)cc([N+](=O)[O-])cc2c1=O
Second: O=C(NO)c1cn(Cc2cccc(F)c2)c2ccc([N+](=O)[O-])cc2c1=O
The MIC90 of the first is lower: 1.84 µM (≈ 0.609 µg/mL) for the first, > 125 µM for the second.

Compared with `O=C(NCCNCCO)c1cn(Cc2ccc(F)cc2)c2ccc([N+](=O)[O-])cc2c1=O`, `N#Cc1ccc(Cn2cc(C(=O)NCCNCCO)c(=O)c3cc([N+](=O)[O-])ccc32)cc1` is higher in MIC90: 0.919 µM (≈ 0.394 µg/mL) for the first, > 125 µM for the second.

`O=C(NCCNCCO)c1cn(Cc2cccc(F)c2)c2ccc([N+](=O)[O-])cc2c1=O` and `N#Cc1cccc(Cn2cc(C(=O)NCCNCCO)c(=O)c3cc([N+](=O)[O-])ccc32)c1` are within 1.5-fold of each other in MIC90: 3.7 µM (≈ 1.59 µg/mL) for the first, 3.69 µM (≈ 1.61 µg/mL) for the second.

First: O=C(NCCN1CCOCC1)c1cn(Cc2cccc(Cl)c2)c2ccc([N+](=O)[O-])cc2c1=O
Second: O=C(NCCN1CCOCC1)c1cn(Cc2cccc(Br)c2)c2ccc([N+](=O)[O-])cc2c1=O
The MIC90 of the first is lower: 31.9 µM (≈ 15 µg/mL) for the first, > 125 µM for the second.

Compared with `O=C(NCCOCCO)c1cn(Cc2cccc(Cl)c2)c2ccc([N+](=O)[O-])cc2c1=O`, `O=C(NCCOCCO)c1cn(Cc2cccc(F)c2)c2ccc([N+](=O)[O-])cc2c1=O` is higher in MIC90: 16 µM (≈ 7.15 µg/mL) for the first, > 125 µM for the second.

Going from `COCCNC(=O)c1cn(Cc2cccc(Cl)c2)c2ccc([N+](=O)[O-])cc2c1=O` to `COCCNC(=O)c1cn(Cc2cccc(F)c2)c2ccc([N+](=O)[O-])cc2c1=O`, the MIC90 rises from 0.675 µM (≈ 0.281 µg/mL) to > 125 µM.

Compared with `O=C(NO)c1cn(Cc2cccc(Br)c2)c2ccc([N+](=O)[O-])cc2c1=O`, `O=C(NO)c1cn(Cc2cccc(Cl)c2)c2ccc([N+](=O)[O-])cc2c1=O` is lower in MIC90: > 125 µM for the first, 125 µM (≈ 46.7 µg/mL) for the second.

`N#Cc1cccc(Cn2cc(C(=O)O)c(=O)c3cc([N+](=O)[O-])ccc32)c1` and `N#Cc1cccc(Cn2cc(C(=O)NO)c(=O)c3cc([N+](=O)[O-])ccc32)c1` cannot be ordered by MIC90: > 125 µM for the first, > 125 µM for the second.

`NNC(=O)c1ccncc1` [ISONIAZID] and `COCCNC(=O)c1cn(Cc2ccc(F)cc2)c2ccc([N+](=O)[O-])cc2c1=O` cannot be ordered by MIC90: 0.2 µM (≈ 0.0274 µg/mL) for the first, < 0.244 µM for the second.

First: COCCNC(=O)c1cn(Cc2ccc(C#N)cc2)c2ccc([N+](=O)[O-])cc2c1=O
Second: N#Cc1ccc(Cn2cc(C(=O)NCCOCCO)c(=O)c3cc([N+](=O)[O-])ccc32)cc1
The MIC90 of the first is higher: > 125 µM for the first, 14 µM (≈ 6.11 µg/mL) for the second.

Compared with `CO[C@H]1/C=C/O[C@@]2(C)Oc3c(C)c(O)c4c(O)c(c(/C=N/N5CCN(C)CC5)c(O)c4c3C2=O)NC(=O)/C(C)=C\C=C\[C@H](C)[C@H](O)[C@@H](C)[C@@H](O)[C@@H](C)[C@H](OC(C)=O)[C@@H]1C` [RIFAMPIN], `O=C(NCCN1CCOCC1)c1cn(Cc2cccc(F)c2)c2ccc([N+](=O)[O-])cc2c1=O` is higher in MIC90: 0.01 µM (≈ 0.00823 µg/mL) for the first, > 125 µM for the second.

Compared with `N#Cc1cccc(Cn2cc(C(=O)NCCOCCO)c(=O)c3cc([N+](=O)[O-])ccc32)c1`, `COCCNC(=O)c1cn(Cc2cccc(C#N)c2)c2ccc([N+](=O)[O-])cc2c1=O` is higher in MIC90: 15 µM (≈ 6.54 µg/mL) for the first, > 125 µM for the second.

`O=C(NCCOCCO)c1cn(Cc2ccc(F)cc2)c2ccc([N+](=O)[O-])cc2c1=O` showed an MIC90 of 8.08 µM (≈ 3.47 µg/mL).

These molecules were tested on Mycobacterium tuberculosis (assay: Antitubercular activity against Mycobacterium tuberculosis harboring gfp reporter gene and DrpE1 mutation assessed as inhibition of bacterial growth incubated for 14 days by fluorescence based analysis). Conditions: time 14 day.
Assay type: functional

Work on `COCCNC(=O)c1cn(Cc2ccc(F)cc2)c2ccc([N+](=O)[O-])cc2c1=O` yielded an MIC90 of 62.5 µM (≈ 25 µg/mL).
